# ChEMBL document CHEMBL1129275, “Synthesis and in vitro and in vivo characteristics of an iodinated analogue of the beta-adrenoceptor antagonist carazolol” (J Med Chem, 1996)
# Columns and labels:
# Oryctolagus cuniculus [1] = experiment: Biodistribution pattern of [123I]- ligand was evaluated in blood of anesthetized rabbit after Intravenous injection of 50 uCi after 30 min; format: ADME, organism-based; settings: in vivo, 0.5 h
# Summary of the method: (§1)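 Male New Zealand white rabbits, 2.5–3.5 kg, anesthetized with 5 mg/kg xylazine plus 30 mg/kg ketamine im. Each received 50 uCi radioligand (specific activity > 5000 Ci/mmol) iv via ear vein. Animals were killed with 200 mg/kg pentobarbital im at the set time. Blood was drawn by intracardiac puncture and organs weighed. Gamma counting was decay-corrected, expressed as %ID x kg body weight/g tissue, mean ± SEM, n = 3/time point.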
# Oryctolagus cuniculus [2] = experiment: […] biodistribution pattern of [123I]- ligand was evaluated in kidney of anesthetized rabbit after Intravenous injection of 50 uCi after 24 hr; format: ADME, organism-based; settings: in vivo
# Summary of the method: (§2)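 Male New Zealand white rabbits (2.5–3.5 kg), anesthetized with xylazine 5 mg/kg plus ketamine 30 mg/kg im, given 50 µCi radioligand (specific activity >5000 Ci/mmol) iv via ear vein. Euthanized at set times by pentobarbital 200 mg/kg im, n = 3/time point. Organs removed and weighed, gamma-counted, decay/weight corrected; expressed as % ID x kg body weight/g tissue, mean ± SEM.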
# Oryctolagus cuniculus [3] = experiment: Biodistribution pattern of [123I]- ligand was evaluated in intestine of anesthetized rabbit after Intravenous injection of 50 uCi after 24 hr; format: ADME, organism-based; settings: in vivo; summary of the method: as §1
# Oryctolagus cuniculus [4] = experiment: Biodistribution pattern of [123I]- ligand was evaluated in intestine of anesthetized rabbit after Intravenous injection of 50 uCi after 6 hr; format: ADME, organism-based; settings: in vivo; summary of the method: as §1
# Oryctolagus cuniculus [5] = experiment: Biodistribution pattern of [123I]- ligand was evaluated in kidney of anesthetized rabbit after Intravenous injection of 50 uCi after 30 min; format: ADME, organism-based; settings: in vivo, 0.5 h; summary of the method: as §1
# Oryctolagus cuniculus [6] = experiment: Biodistribution pattern of [123I]- ligand was evaluated in kidney of anesthetized rabbit after Intravenous injection of 50 uCi after 4 hr; format: ADME, organism-based; settings: in vivo; summary of the method: as §1
# Oryctolagus cuniculus [7] = experiment: Biodistribution pattern of [123I]- ligand was evaluated in left ventricular muscle of anesthetized rabbit after Intravenous injection of 50 uCi after 30 min; format: ADME, organism-based, Muscle tissue; settings: in vivo, 0.5 h; summary of the method: as §1
# Oryctolagus cuniculus [8] = experiment: Biodistribution pattern of [123I]- ligand was evaluated in right atrial muscle of anesthetized rabbit after Intravenous injection of 50 uCi after 1 hr; format: ADME, organism-based, Muscle tissue; settings: in vivo; summary of the method: as §2
# Oryctolagus cuniculus [9] = experiment: Biodistribution pattern of [123I]- ligand was evaluated in right atrial muscle of anesthetized rabbit after Intravenous injection of 50 uCi after 30 min; format: ADME, organism-based, Muscle tissue; settings: in vivo, 0.5 h; summary of the method: as §2
# Oryctolagus cuniculus [10] = experiment: Biodistribution pattern of [123I]- ligand was evaluated in right ventricular muscle of anesthetized rabbit after Intravenous injection of 50 uCi after 2 hr; format: ADME, organism-based, Muscle tissue; settings: in vivo; summary of the method: as §2
# Oryctolagus cuniculus [11] = experiment: Cerebral biodistribution pattern of [123I]- ligand was evaluated in pituitary gland of anesthetized rabbit after Intravenous injection of 50 uCi after 5 min; format: ADME, organism-based; settings: in vivo; summary of the method: as §2
# Oryctolagus cuniculus [12] = experiment: Cerebral biodistribution pattern of [123I]- ligand was evaluated in striatum of anesthetized rabbit after Intravenous injection of 50 uCi after 1 hr; format: ADME, organism-based; settings: in vivo; summary of the method: as §2
# Oryctolagus cuniculus [13] = experiment: Cerebral biodistribution pattern of [123I]- ligand was evaluated in striatum of anesthetized rabbit after Intravenous injection of 50 uCi after 24 hr; format: ADME, organism-based; settings: in vivo; summary of the method: as §2
# Oryctolagus cuniculus [14] = experiment: Cerebral biodistribution pattern of [123I]- ligand was evaluated in thalamus of anesthetized rabbit after Intravenous injection of 50 uCi after 24 hr; format: ADME, organism-based; settings: in vivo; summary of the method: as §2
# Oryctolagus cuniculus [15] = experiment: Cerebral biodistribution pattern of [123I]- ligand was evaluated in thalamus of anesthetized rabbit after Intravenous injection of 50 uCi after 2 hr; format: ADME, organism-based; settings: in vivo; summary of the method: as §2
# Oryctolagus cuniculus [16] = experiment: Biodistribution pattern of [123I]- ligand was evaluated in left ventricular muscle of anesthetized rabbit after Intravenous injection of 50 uCi after 5 min; format: ADME, organism-based, Muscle tissue; settings: in vivo; summary of the method: as §1
# Oryctolagus cuniculus [17] = experiment: Biodistribution pattern of [123I]- ligand was evaluated in lung of anesthetized rabbit after Intravenous injection of 50 uCi after 30 min; format: ADME, organism-based; settings: in vivo, 0.5 h; summary of the method: as §1
# Oryctolagus cuniculus [18] = experiment: Biodistribution pattern of [123I]- ligand was evaluated in lung of anesthetized rabbit after Intravenous injection of 50 uCi after 4 hr; format: ADME, organism-based; settings: in vivo; summary of the method: as §1
# Oryctolagus cuniculus [19] = experiment: Biodistribution pattern of [123I]- ligand was evaluated in lung of anesthetized rabbit after Intravenous injection of 50 uCi after 5 min; format: ADME, organism-based; settings: in vivo; summary of the method: as §1
# Oryctolagus cuniculus [20] = experiment: Biodistribution pattern of [123I]- ligand was evaluated in muscle of anesthetized rabbit after Intravenous injection of 50 uCi after 5 min; format: ADME, organism-based, Muscle tissue; settings: in vivo; summary of the method: as §2
# Oryctolagus cuniculus [21] = experiment: Biodistribution pattern of [123I]- ligand was evaluated in left ventricular muscle of anesthetized rabbit after Intravenous injection of 50 uCi after 1 hr; format: ADME, organism-based, Muscle tissue; settings: in vivo; summary of the method: as §1
# Oryctolagus cuniculus [22] = experiment: Cerebral biodistribution pattern of [123I]- ligand was evaluated in cerebellum of anesthetized rabbit after Intravenous injection of 50 uCi after 4 hr; format: ADME, organism-based; settings: in vivo; summary of the method: as §2
# Oryctolagus cuniculus [23] = experiment: Cerebral biodistribution pattern of [123I]- ligand was evaluated in frontal cortex of anesthetized rabbit after Intravenous injection of 50 uCi after 24 hr; format: ADME, organism-based; settings: in vivo; summary of the method: as §2
# Oryctolagus cuniculus [24] = experiment: Cerebral biodistribution pattern of [123I]- ligand was evaluated in frontal cortex of anesthetized rabbit after Intravenous injection of 50 uCi after 4 hr; format: ADME, organism-based; settings: in vivo; summary of the method: as §2
# Oryctolagus cuniculus [25] = experiment: Cerebral biodistribution pattern of [123I]- ligand was evaluated in hypothalamus of anesthetized rabbit after Intravenous injection of 50 uCi after 1 hr; format: ADME, organism-based; settings: in vivo; summary of the method: as §2
# Oryctolagus cuniculus [26] = experiment: Cerebral biodistribution pattern of [123I]- ligand was evaluated in hypothalamus of anesthetized rabbit after Intravenous injection of 50 uCi after 2 hr; format: ADME, organism-based; settings: in vivo; summary of the method: as §2
# Oryctolagus cuniculus [27] = experiment: Cerebral biodistribution pattern of [123I]- ligand was evaluated in hypothalamus of anesthetized rabbit after Intravenous injection of 50 uCi after 30 min; format: ADME, organism-based; settings: in vivo, 0.5 h; summary of the method: as §2
# Oryctolagus cuniculus [28] = experiment: […] biodistribution pattern of [123I]- ligand was evaluated in kidney of anesthetized rabbit after Intravenous injection of 50 uCi after 2 hr; format: ADME, organism-based; settings: in vivo; summary of the method: as §2
# Oryctolagus cuniculus [29] = experiment: Cerebral biodistribution pattern of [123I]- ligand was evaluated in pituitary gland of anesthetized rabbit after Intravenous injection of 50 uCi after 1 hr; format: ADME, organism-based; settings: in vivo; summary of the method: as §2
# Oryctolagus cuniculus [30] = experiment: Biodistribution pattern of [123I]- ligand was evaluated in fat of anesthetized rabbit after Intravenous injection of 50 uCi after 5 min; format: ADME, organism-based, Adipose tissue; settings: in vivo; summary of the method: as §1
# Oryctolagus cuniculus [31] = experiment: Biodistribution pattern of [123I]- ligand was evaluated in fat of anesthetized rabbit after Intravenous injection of 50 uCi after 6 hr; format: ADME, organism-based, Adipose tissue; settings: in vivo; summary of the method: as §1
# Oryctolagus cuniculus [32] = experiment: Biodistribution pattern of [123I]- ligand was evaluated in spleen of anesthetized rabbit after Intravenous injection of 50 uCi after 24 hr; format: ADME, organism-based; settings: in vivo; summary of the method: as §2
# Oryctolagus cuniculus [33] = experiment: Biodistribution pattern of [123I]- ligand was evaluated in liver of anesthetized rabbit after Intravenous injection of 50 uCi after 30 min; format: ADME, organism-based; settings: in vivo, 0.5 h; summary of the method: as §1
# Oryctolagus cuniculus [34] = experiment: Biodistribution pattern of [123I]- ligand was evaluated in liver of anesthetized rabbit after Intravenous injection of 50 uCi after 4 hr; format: ADME, organism-based; settings: in vivo; summary of the method: as §1
# Oryctolagus cuniculus [35] = experiment: Biodistribution pattern of [123I]- ligand was evaluated in lung of anesthetized rabbit after Intravenous injection of 50 uCi after 2 hr; format: ADME, organism-based; settings: in vivo; summary of the method: as §1
# Oryctolagus cuniculus [36] = experiment: Biodistribution pattern of [123I]- ligand was evaluated in right ventricular muscle of anesthetized rabbit after Intravenous injection of 50 uCi after 6 hr; format: ADME, organism-based, Muscle tissue; settings: in vivo; summary of the method: as §2
# Oryctolagus cuniculus [37] = experiment: Biodistribution pattern of [123I]- ligand was evaluated in lung of anesthetized rabbit after Intravenous injection of 50 uCi after 24 hr; format: ADME, organism-based; settings: in vivo; summary of the method: as §1
# Oryctolagus cuniculus [38] = experiment: Biodistribution pattern of [123I]- ligand was evaluated in intestine of anesthetized rabbit after Intravenous injection of 50 uCi after 5 min; format: ADME, organism-based; settings: in vivo; summary of the method: as §1
smiles,measurement,setting,value
CC(C)(/C=C/I)NC[C@H](O)COc1cccc2[nH]c3ccccc3c12,ID x kg of body weight/g of tissue,Oryctolagus cuniculus [1],0.02%
same,ID x kg of body weight/g of tissue,Oryctolagus cuniculus [2],0.02%
same,ID x kg of body weight/g of tissue,Oryctolagus cuniculus [3],0.02%
same,ID x kg of body weight/g of tissue,Oryctolagus cuniculus [4],0.05%
same,ID x kg of body weight/g of tissue,Oryctolagus cuniculus [5],< 0.29%
same,ID x kg of body weight/g of tissue,Oryctolagus cuniculus [6],0.05%
same,ID x kg of body weight/g of tissue,Oryctolagus cuniculus [7],< 0.26%
same,ID x kg of body weight/g of tissue,Oryctolagus cuniculus [8],< 0.13%
same,ID x kg of body weight/g of tissue,Oryctolagus cuniculus [9],0.15%
same,ID x kg of body weight/g of tissue,Oryctolagus cuniculus [10],0.18%
same,ID x kg of body weight/g of tissue,Oryctolagus cuniculus [11],0.5%
same,ID x kg of body weight/g of tissue,Oryctolagus cuniculus [12],0.07%
same,ID x kg of body weight/g of tissue,Oryctolagus cuniculus [13],0.02%
same,ID x kg of body weight/g of tissue,Oryctolagus cuniculus [14],0.02%
same,ID x kg of body weight/g of tissue,Oryctolagus cuniculus [15],0.05%
same,ID x kg of body weight/g of tissue,Oryctolagus cuniculus [16],0.52%
same,ID x kg of body weight/g of tissue,Oryctolagus cuniculus [17],< 1.74%
same,ID x kg of body weight/g of tissue,Oryctolagus cuniculus [18],0.82%
same,ID x kg of body weight/g of tissue,Oryctolagus cuniculus [19],5.75%
same,ID x kg of body weight/g of tissue,Oryctolagus cuniculus [20],0.08%
same,ID x kg of body weight/g of tissue,Oryctolagus cuniculus [21],0.2%
same,ID x kg of body weight/g of tissue,Oryctolagus cuniculus [22],0.13%
same,ID x kg of body weight/g of tissue,Oryctolagus cuniculus [23],0.01%
same,ID x kg of body weight/g of tissue,Oryctolagus cuniculus [24],0.06%
same,ID x kg of body weight/g of tissue,Oryctolagus cuniculus [25],0.06%
same,ID x kg of body weight/g of tissue,Oryctolagus cuniculus [26],0.05%
same,ID x kg of body weight/g of tissue,Oryctolagus cuniculus [27],0.09%
same,ID x kg of body weight/g of tissue,Oryctolagus cuniculus [28],0.11%
same,ID x kg of body weight/g of tissue,Oryctolagus cuniculus [29],0.11%
same,ID x kg of body weight/g of tissue,Oryctolagus cuniculus [30],0.008%
same,ID x kg of body weight/g of tissue,Oryctolagus cuniculus [31],0.02%
same,ID x kg of body weight/g of tissue,Oryctolagus cuniculus [32],0.03%
same,ID x kg of body weight/g of tissue,Oryctolagus cuniculus [33],0.19%
same,ID x kg of body weight/g of tissue,Oryctolagus cuniculus [34],0.04%
same,ID x kg of body weight/g of tissue,Oryctolagus cuniculus [35],1.29%
same,ID x kg of body weight/g of tissue,Oryctolagus cuniculus [36],0.08%
same,ID x kg of body weight/g of tissue,Oryctolagus cuniculus [37],0.18%
same,ID x kg of body weight/g of tissue,Oryctolagus cuniculus [38],0.16%
